PKA-R2B act = activators of PKA-R2B holoenzyme, primary screen, biochemical, fluorescence polarization, Cy5-IP20, human; cAMP-dependent protein kinase catalytic subunit beta (Homo sapiens) + cAMP-dependent …; activation, % at 11.4 µM; PKA-R2B holoenzyme dissociation; R2B truncated from residue 108, S112A mutant; 0% DMSO only, 100% 113 µM cGMP; 340,000 tested, 0.079% active; AID 504700, 2011;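 active = activation above a cutoff set at the mean over all compounds plus 3 SD, cut at about 18% in these data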;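 note: higher means more holoenzyme dissociation and a rise in polarization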
Target sequence (P31323 whole entry, looked up, other chains not shown, the tested form may be a part): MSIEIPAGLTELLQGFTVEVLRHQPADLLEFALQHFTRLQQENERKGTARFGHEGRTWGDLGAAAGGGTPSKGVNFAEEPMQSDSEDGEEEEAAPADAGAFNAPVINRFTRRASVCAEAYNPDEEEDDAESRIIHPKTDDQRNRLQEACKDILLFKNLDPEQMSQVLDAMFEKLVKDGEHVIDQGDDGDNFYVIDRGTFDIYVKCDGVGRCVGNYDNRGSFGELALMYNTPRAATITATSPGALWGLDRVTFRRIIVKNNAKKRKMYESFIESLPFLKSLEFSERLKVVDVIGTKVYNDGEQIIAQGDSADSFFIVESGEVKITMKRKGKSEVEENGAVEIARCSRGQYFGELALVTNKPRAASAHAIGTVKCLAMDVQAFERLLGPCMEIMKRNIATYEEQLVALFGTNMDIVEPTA
PG9 Ab binder = binders of HIV-1 gp120 antibody PG9, primary screen, biochemical, TR-FRET | HIV-1 gp120 / PG9 antibody interaction | TR-FRET gp120-PG9 antibody binding | inhibition, % at 6.7 µM | 360,000 tested, 0.43% active; in the data active = inhibition above about 8.5%
Rev-erbA mod = modulators of Rev-erb alpha DNA binding, primary screen, biochemical, FITC-DNA, fluorescence polarization, uHTS; Rev-erbα–FITC-DNA binding, 90 min; activity, % at 10 µM; 370,000 tested, 0.79% active;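 active = activity above about 14%, limit read from the data; passing the limit was not always enough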;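 note: 0% = DMSO wells with 35 nM protein and 100% = DMSO wells with 750 nM protein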
NR2E3 ag-1 = NR2E3 agonists in two-hybrid cells, primary screen, cell-based, luminescence, CHO-S, Gal4-NCOR/VP16-NR2E3; luciferase; inhibition of corepressor binding, % at 3.98 µM; 360,000 tested, 0.35% active;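 active = inhibition above the mean of all tested compounds plus 3 SD, cut at about 70% in these data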;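 note: 0% = DMSO with NR2E3 transfected cells and 100% = cells lacking NR2E3 construct; higher means lower luciferase signal from less NR2E3 corepressor binding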
PKA-R1A act = activators of PKA-R1A holoenzyme, primary screen, biochemical, fluorescence polarization, Cy5-IP20, bovine R1A, mouse PKAc | activation, % at 11.4 µM | PKA-R1A dissociation; scaled: DMSO 0%, 113 µM cGMP 100% | cAMP-dependent protein kinase type I-alpha regulatory subunit (Bos taurus) + … | 340,000 tested, 0.083% active;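 active = percent activation above the mean of all tested compounds plus 3 SD, cut at about 19% in these data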;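 note: higher means more PKAc released from R1A so a rise in polarization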
NR2E3 ag-2 = inhibitors of NR2E3-RetCOR corepressor binding, primary screen, NR2E3 agonist project, biochemical, TR-FRET, GST-NR2E3, biotin-RetCOR | 1536-well | inhibition of corepressor binding, % at 4.78 µM | 320,000 tested, 0.12% active | AID 2300, 2010;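 active = percent inhibition above the cutoff of mean plus 3 SD of all tested compounds, set per screening campaign, cut at about 20% in these data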;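 note: 0% = DMSO wells and 100% = biotin wells as full block of FRET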
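System: GST-tagged NR2E3 plus biotinylated RetCOR corepressor; Amount: 1.35 nM GST-tagged NR2E3 final; Dosing: single nominal compound dose of 4.8 µM; Schedule: 5 h incubation at 4 °C; Technique: TR-FRET with europium anti-GST and streptavidin-D2, 340 nm excitation; Controls: biotin wells as high control, 0.6% DMSO wells as low control.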
R1A FP artifact = FP signal interference without PKA proteins, confirmation, artefact control for PKA-R1A activator project, biochemical, fluorescence polarization, triplicate. 280 tested, 7% active. shares compounds with PKA-R1A act. activation, % at 11.4 µM. Cy5-IP20 peptide alone, fluorescence polarization artifact counterscreen;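 active = mean activation over triplicate runs exceeds the adjusted cutoff derived for the parent primary screen, cut at about 19% in these data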;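 note: no PKA protein present so any polarization rise reflects compound interference; 0% = tracer peptide mix alone and 100% = mix with added PKA catalytic subunit; higher means stronger polarization artifact and likely false positive in parent screen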
PKA-R1A confirm = activators of PKA-R1A holoenzyme, confirmation, biochemical, fluorescence polarization, Cy5-IP20, triplicate | PKA-R1A holoenzyme dissociation | 280 tested, 9% active | activation, % at 11.4 µM | shares compounds with PKA-R1A act;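 active = mean activation over replicate wells exceeds the adjusted hit threshold taken from the earlier primary screen, cut at about 20% in these data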;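 note: 0% = holoenzyme mix with DMSO only and 100% = cGMP-activated control wells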
NR2E3 ag conf = NR2E3 agonist confirmation in cells, cell-based, luminescence, CHO-S two-hybrid; 2,300 tested, 51% active; CHO-S mammalian two-hybrid NR2E3-NCOR, luciferase luminescence; shares compounds with NR2E3 ag-1; inhibition, % at 3.98 µM;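 active = average inhibition above a cutoff equal to the mean inhibition of all tested compounds plus one SD, cut at about 70% in these data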;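 note: 0% = DMSO in NR2E3 cells and 100% = DMSO in cells lacking NR2E3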
GAL4-VP16 luc = GAL4-VP16 reporter modulators, confirmation, counter-screen for NR2E3 agonist project, cell-based, luminescence, CHO-S, high throughput | CHO-S GAL4-VP16 luciferase reporter | shares compounds with NR2E3 ag-1 | inhibition, % at 3.98 µM | AID 624379, 2012 | 2,300 tested, 29% active;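 active = mean inhibition above a cutoff equal to the average over all tested compounds plus one standard deviation, cut at about 70% in these data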;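 note: luciferase from a UAS reporter driven by GAL4-VP16 transactivation; 0% = DMSO with VP16-transfected cells and 100% = DMSO with cells lacking VP16; higher means less reporter light so more repression of VP16 activity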
Rev-erbA confirm = modulators of Rev-erb alpha DNA binding, confirmation, biochemical, FITC-DNA, fluorescence polarization, single point. AID 1259319, 2017. shares compounds with Rev-erbA mod. activation, % at 25 µM. 3,000 tested, 61% active. 90 min;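 active = activation at or above a set limit, or at least 3 SD above the negative control mean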;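 note: 0% = 35 nM protein with DMSO and 100% = 750 nM protein high control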
Numbers without * were called inactive; . = not tested or not shown. Compounds with a hit are over-represented: about 1.6% of the library has one in this group of screens.

SMILES	PKA-R2B act	PG9 Ab binder	Rev-erbA mod	NR2E3 ag-1	PKA-R1A act	NR2E3 ag-2	NR2E3 ag conf	GAL4-VP16 luc	others
CC(=O)Nc1ccc(S(=O)(=O)Nc2ccccc2C(=O)NCc2cccnc2)cc1	0	2	1	-2	-7	3	.	.
COc1ccc(S[C@]2(C(=O)N3CCOCC3)CC(=O)N(c3ccccc3)[C@@H]2c2ccc(OC)cc2)cc1	.	.	1	.	.	.	.	.
O=C(O)c1cccc(Cn2c(Cl)c(/C=N/Nc3ccccc3)sc2=O)c1	-5	.	.	70	-4	-5	68	15
Cc1sc2ncnc(N3CCC(C(=O)NNC(=O)COc4ccc(Cl)cc4)CC3)c2c1C	7	-2	-3	-15	2	.	.	.
CCOc1ccc(-n2c(SC/C=C/c3ccccc3)nnc2-c2cccs2)cc1	.	.	0	.	.	.	.	.
Cc1ccc(NS(=O)(=O)c2ccc(C(=O)N3CCN(c4ccccn4)CC3)cc2)cc1	-5	1	-2	68	-14	2	68	54
Cc1ccc(C=C2SC(=S)N(CCCC(=O)Nc3cccc(C(=O)O)c3)C2=O)cc1	.	0	-2	73*	.	.	32	88*
CC(C)(C)c1ccc(-c2noc(CCC(=O)NCc3ccco3)n2)cc1	6	-1	-3	77*	-2	4	74*	79*
O=C1C(=O)N(Cc2cccnc2)C(c2cccc([N+](=O)[O-])c2)/C1=C(\O)c1ccc2c(c1)OCCO2 (configuration not stated)	3	0	0	-2	0	-2	.	.
N#Cc1ccc(OC[C@@H](O)CN2CCC(C(O)(c3ccccc3)c3ccccc3)CC2)cc1F	.	.	2	.	.	.	.	.
COC(=O)[C@]12C[C@H](CC(=O)NCc3cccc(C(F)(F)F)c3)C(=O)N(Cc3ccc4c(c3)OCO4)C1=C[C@H](C(C)(C)C)O[C@@H]2C	.	0	-3	.	.	.	.	.
COc1cc(C=Nn2c(-c3ccc(F)cc3)n[nH]c2=S)ccc1OCc1ccccc1	.	.	-19	.	.	.	.	.
CCCCc1ccc(S(=O)(=O)N/N=C(/C)c2ccncc2)cc1	0	-1	-5	86*	3	-1	51	67
O=c1cc(-c2ccccc2Cl)oc2cc(O)cc(O)c12	5	-2	-10	-38	2	4	.	.
O=C(CC1CCCC1)N[C@H](C(=O)N1CCC[C@H]1C(=O)NC1CCCC1)c1ccccc1	.	-1	3	.	.	.	.	.
COc1ccc(C(C)=O)cc1CSc1nc2ccccc2c(=O)n1-c1ccccc1C	8	2	3	-12	2	-1	.	.
C#Cc1cccc(Nc2nc(NCc3ccccc3)nc3ccsc23)c1	.	0	-1	61	.	.	84*	44
CC(=O)N1c2ccc(S(=O)(=O)NCC3CCC(C(=O)Nc4ncccc4C)CC3)cc2CC1C (configuration not stated)	1	0	-1	-11	-7	-5	.	.
CCOC(=O)N1CCN(C(=O)c2cc(COc3ccc4ncccc4c3)on2)CC1	-1	1	-5	65	-5	4	83*	76*
CC(C)c1nnc(NC(=O)c2ccc3c(c2)OCO3)s1	-6	-1	5	-140	6	-2	.	.
Clc1ccc(-c2nnc3c4ccccc4nc(N4CCOCC4)n23)cc1Cl	-1	0	-4	-37	-4	0	.	.
O=C(CNc1ccccc1F)Nc1cc(S(=O)(=O)N2CCCCC2)ccc1Cl	-3	3	4	-19	-4	3	.	.
O=C(C1CCN(S(=O)(=O)c2cccc3nsnc23)CC1)N1CC=C(c2ccccc2)CC1	-11	-1	3	6	-11	1	.	.
COc1ccccc1C(=O)Nc1nc(-c2ccc(S(=O)(=O)N3CCOCC3)cc2)cs1	-7	1	43*	92*	-2	-2	89*	63	Rev-erbA confirm=29*
CCCCC[C@@H]1C=C(C(=O)O)[C@H](c2ccc(CC)cc2)N1S(=O)(=O)c1ccc(C)cc1	-4	-1	2	52	3	.	-1	11
SMILES	PKA-R2B act	PG9 Ab binder	Rev-erbA mod	NR2E3 ag-1	PKA-R1A act	NR2E3 ag-2	NR2E3 ag conf	GAL4-VP16 luc	others
Cc1ccc(N=Nc2c(=O)[nH]n3c(C)cc(C)nc23)cc1	3	-12	17*	-29	23*	0	.	.	R1A FP artifact=6;PKA-R1A confirm=6;Rev-erbA confirm=4
Nc1nc(-c2ccccc2)nn1C(=O)Cc1ccccc1	0	1	0	82*	-8	3	1	-3
C[C@H](O)[C@@H]1CN2CCc3c([nH]c4cccc(-c5ccccc5)c34)[C@@H]2C[C@@H]1N(C)C(=O)Nc1ccccc1	.	.	10	.	.	.	.	.
O=S(=O)(/C(=C\c1ccc(C(F)(F)F)cc1)c1nc2ccccc2[nH]1)c1ccccc1	-2	.	.	91*	-7	.	96*	-12
COc1ccc(/C=N/NC(=O)c2sc3nc(C)cc(C)c3c2N)cc1	-15	1	4	-26	-13	1	.	.
Cc1ccc2cc3c(N)c(C(=O)N4CCOCC4)sc3nc2c1	3	-11	-9	-16	19*	-4	.	.	R1A FP artifact=5;PKA-R1A confirm=1
CC[C@@H](CCC(=O)N(c1ccccc1)c1ccccc1)c1ccc(C)cc1	.	.	-5	.	.	.	.	.
